In ChEMBL document CHEMBL4257585, “Structure-Activity Relationships of Photoswitchable Diarylethene-Based β-Hairpin Peptides as Membranolytic Antimicrobial and Anticancer Agents” (J Med Chem, 2018):
Values after ≈ are worked out from the molar mass of the structure shown.

How the values were obtained:
HeLa = experiment: Cytotoxicity against human HeLa cells assessed as reduction in cell viability after 24 hrs by MTT assay; assay type: functional, cell-based
Outline: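 HeLa cells seeded at about 5 × 10^4 cells/mL in DMEM with 10% FBS, 2 mM glutamine, gentamicin; 24 h adaptation (37 °C, 5% CO2), then 24 h peptide exposure. MTT 4 h, formazan in DMSO read at 570 nm. 2-fold series 256–0.5 (open) or 512–1 μg/mL (closed), four repetitions; IC50 extrapolated from killing curves. Closed form handled in dim light.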

[1] = Cytotoxicity against human doxorubicin-resistant MOR cells assessed as reduction in cell viability after 24 hrs by MTT assay; assay type: functional, cell-based
Outline: (§1)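 Cells were grown in DMEM with 10% FBS, 2 mM L-glutamine and 40 μg/mL gentamicin, seeded at about 5 × 10^4 cells/mL, and allowed 24 h adaptation (37 °C, 5% CO2). Peptides were then added for 24 h as 2-fold dilutions (open 256–0.5, closed 512–1 μg/mL), closed form handled under dim light. MTT was given for 4 h, formazan dissolved in DMSO and read at 570 nm. Four repetitions; IC50 extrapolated from viability curves.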

[2] = Cytotoxicity against human MOR cells assessed as reduction in cell viability after 24 hrs by MTT assay; assay type: functional, cell-based; outline: as §1
Bacillus subtilis = experiment: Antimicrobial activity against Bacillus subtilis DSM 347 after 22 hrs by resazurin dye based spectrophotometry; assay type: functional; conditions: DSM 347, 22 h
Outline: (§2)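 2-fold broth microdilution in Mueller–Hinton medium; peptide stocks 1024 μg/mL in 50% ethanol. Exponential-phase cultures diluted to OD550 0.2, then 1:100 (B. subtilis) or 1:1000 (E. coli), giving 5 × 10^5 CFU/mL per well. Incubated 22 h, 37 °C, static; then resazurin (0.2 mg/mL solution) added for 2 h at 37 °C, read visually and spectrophotometrically. Tested in both photoforms.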

[3] = Therapeutic index, ratio of HC50 for human RBC to MIC for Escherichia coli DSM 1103; assay type: toxicity; conditions: human red blood cells versus Escherichia coli DSM 1103
Outline: (§3)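 Ratio of HC50 (RBC) to HeLa IC50 or to MIC against B. subtilis or E. coli; values measured in mg/mL and recalculated to μM, 2-fold dilution without curve fitting, accuracy within a factor of 2.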

MCF7 = experiment: Cytotoxicity against human MCF7 cells assessed as reduction in cell viability after 24 hrs by MTT assay; assay type: functional, cell-based; conditions: MCF7, 24 h; outline: as §1
[4] = Hemolytic activity against human RBC assessed as hemolysis after 30 mins by colorimetric method; assay type: ADME, cell-based, Erythrocyte; conditions: human red blood cells (erythrocytes)
Outline: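 Human erythrocytes washed twice in isotonic 172 mM Tris-HCl, pH 7.6; peptides dissolved in DMSO, diluted in buffer, two independent 10-step 2-fold series from 256 or 192 μg/mL. HC50 extrapolated as 50% hemolysis concentration.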

MIA PaCa-2 = experiment: Cytotoxicity against human MIAPaCa2 cells assessed as reduction in cell viability after 24 hrs by MTT assay; assay type: functional, cell-based; conditions: MIA PaCa-2, 24 h; outline: as §1
[5] = Selective ratio of HC50 for human RBC to IC50 for human HeLa cells; assay type: toxicity; conditions: human red blood cells versus HeLa cells; outline: as §3
Escherichia coli = experiment: Antimicrobial activity against Escherichia coli DSM 1103 after 22 hrs by resazurin dye based spectrophotometry; assay type: functional; conditions: DSM 1103, 22 h; outline: as §2
[6] = Therapeutic index, ratio of HC50 for human RBC to MIC for Bacillus subtilis DSM 347; assay type: toxicity; conditions: human red blood cells versus Bacillus subtilis DSM 347; outline: as §3
HepG2 = experiment: Cytotoxicity against human HepG2 cells assessed as reduction in cell viability after 24 hrs by MTT assay; assay type: functional, cell-based; conditions: HepG2, 24 h; outline: as §1

| Compound | IC50 (HeLa) [µM] | IC50 [1] [µM] | IC50 [2] [µM] | MIC (Bacillus subtilis) [µM] | selectivity ratio [3] | IC50 (MCF7) [µM] | HC50 at 0.5 h [4] [µM] | IC50 (MIA PaCa-2) [µM] | selectivity ratio [5] | MIC (Escherichia coli) [µM] | selectivity ratio [6] | IC50 (HepG2) [µM] |
| --- | --- | --- | --- | --- | --- | --- | --- | --- | --- | --- | --- | --- |
| Cc1sc2cc1C1=C(CCC1)c1cc(sc1C)C(=O)[C@H]1CCCN1C(=O)[C@H](C(C)C)NC(=O)[C@H](CCCN)NC(=O)[C@H]([C@H](O)C(C)C)NC(=O)[C@@H]1CCCN1C(=O)[C@@H](Cc1ccccc1)NC(=O)[C@H](C(C)C)NC(=O)[C@H](CCCN)NC(=O)[C@H](C(C)C)NC2=O | 9 | 5 | 5 | 3 (≈ 3.85 µg/mL) | 0.4 | 6 | 20 | 6 | 2.2 | 50 (≈ 64.1 µg/mL) | 6.7 | 5 |
| CC(C)C[C@@H]1NC(=O)[C@H](CCCCN)NC(=O)[C@H](C(C)C)NC(=O)C2=CC3=C4CCCC4=C4C=C(S[C@]4(C)[C@@]3(C)S2)C(=O)[C@H]2CCCN2C(=O)[C@H](CC(C)C)NC(=O)[C@H](CCCCN)NC(=O)[C@H](C(C)C)NC(=O)[C@H](CCCCN)NC(=O)[C@H](CC(C)C)NC(=O)[C@@H]2CCCN2C(=O)[C@@H](Cc2ccccc2)NC(=O)[C@H](C(C)C)NC(=O)[C@H](CCCCN)NC1=O | 28 | – | – | 1 (≈ 1.78 µg/mL) | 1 | – | 37 | – | 1.3 | 36 (≈ 64 µg/mL) | 37 | – |
| Cc1sc2cc1C1=C(CCC1)c1cc(sc1C)C(=O)[C@H]1CCCN1C(=O)[C@H](C(C)C)NC(=O)[C@H](CCCN)NC(=O)[C@H](C(C)C)NC(=O)[C@@H]1CCCN1C(=O)[C@@H](Cc1ccccc1)NC(=O)[C@H](C(C)C)NC(=O)[C@H](CCCN)NC(=O)[C@H](CC(=O)NC(C)C)NC2=O | 66 | – | – | 3 (≈ 3.93 µg/mL) | 1.6 | – | 153 | – | 2.3 | 98 (≈ 128 µg/mL) | 51 | – |
| Cc1sc2cc1C1=C(CCC1)c1cc(sc1C)C(=O)[C@H]1CCCN1C(=O)[C@H](C(C)C)NC(=O)[C@H](CCCN)NC(=O)[C@H](C(C)C)NC(=O)[C@@H]1CCCN1C(=O)[C@@H](Cc1ccccc1)NC(=O)[C@H](C(C)C)NC(=O)[C@H](CCCN)NC(=O)[C@H](CCNC(=O)C(C)C)NC2=O | 36 | – | – | 3 (≈ 3.97 µg/mL) | 1.8 | – | 170 | – | 4.7 | 97 (≈ 128 µg/mL) | 56.7 | – |
| CC(C)[C@@H]1NC(=O)C2=CC3=C4CCCC4=C4C=C(S[C@]4(C)[C@@]3(C)S2)C(=O)[C@H]2CCCN2C(=O)[C@H](C(C)C)NC(=O)[C@H](CCCN)NC(=O)[C@H]([C@H](O)C(C)C)NC(=O)[C@@H]2CCCN2C(=O)[C@@H](Cc2ccccc2)NC(=O)[C@H](C(C)C)NC(=O)[C@H](CCCN)NC1=O | 150 | 100 | 150 | 9 (≈ 11.5 µg/mL) | 2 | 150 | 200 | 150 | 1.3 | 100 (≈ 128 µg/mL) | 21.3 | 100 |
| CC(C)C[C@@H]1NC(=O)[C@H](CCCCN)NC(=O)[C@H](C(C)C)NC(=O)C2=CC3=C4CCCC4=C4C=C(S[C@]4(C)[C@@]3(C)S2)C(=O)[C@H]2CCCN2C(=O)[C@H](CC(C)C)NC(=O)[C@H](CCCCN)NC(=O)[C@H](C(C)C)NC(=O)[C@H](CCCCN)N(C)C(=O)[C@@H](Cc2ccccc2)NC1=O | 24 | – | – | 3 (≈ 4.06 µg/mL) | 0.2 | – | 22 | – | 0.9 | 95 (≈ 129 µg/mL) | 7.3 | – |
